Bioassay records: PubChem BioAssay, several laboratories
Mdm2 MdmX PPI: disrupts the human Mdm2-MdmX interaction. SaOS-2 split-luciferase Mdm2/MdmX complementation, luminescence. hit rate 3% among 330,000. inhibition, % at 8 µM. O15151+Q00987;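 active = inhibition of at least 50% at 8 µM in the primary screen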
SKKanGAS inh: inhibitors of SKKanGAS S. pyogenes growth in kanamycin (SK-promoter or general growth effect); BacTiter-Glo, 6 h; inhibition, % at 7.5 µM; hit rate 1.3% among 300,000;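 active = mean replicate score, as percent of positive control median, at least 50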;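 also: strain carries kanamycin resistance gene driven by streptokinase promoter and grows in 40 µg/ml kanamycin; loss of luminescence reflects streptokinase promoter inhibition or plain growth inhibition; 0% = median of DMSO wells and 100% = positive control at its reference dose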
CSC inhib: blocks cancer stem cells. inhibition, % at 7.5 µM. cancer stem cell-like cells viability, luminescence. AID 2717. hit rate 1.1% among 300,000; in the data active = inhibition above about 75%; tested in HMLE shEcad cells
T cruzi repl: T. cruzi replication inhibition; T. cruzi beta-gal in NIH3T3, luminescence, 90 h; hit rate 1.4% among 300,000; inhibition, % (concentration not given with the values);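 active = mean inhibition across valid replicates above about 55%, limit read from the data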;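 also: signal also drops with host cell toxicity which is not excluded here; 0% = plate median of DMSO wells and 100% = zero luminescence signal; higher percent means less beta-gal luminescence so fewer parasites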
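System: NIH/3T3 fibroblasts plus reporter T. cruzi. Medium: DMEM plus 2% FBS. Probe or stimulus: 5000 reporter trypomastigotes per well. Compound: single 50 nL compound addition per well in DMSO. Incubation: co-culture of at least 90 h after 3 h attachment. Detection: GalScreen β-gal luminescence, detergent lysis, 60 min. Evaluation: parasite load inhibition, %.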
aSyn UTR inh: 5' untranslated region of α-synuclein, MLPCN primary screen; inhibition, % (tested at 7.5 µM); alpha-synuclein 5'UTR reporter, inhibitor activity; hit rate 0.82% among 300,000; in the data active = inhibition above about 60%;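 also: H4 neuroglioblastoma cells stably carrying SNCA 5'UTR luciferase fusion; 0% = DMSO wells and 100% = positive control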
* hit, by the source's call; nt = no result given. Most compounds without a hit are left out; they make up all but 5.4% or so of the library.

SMILES	Mdm2 MdmX PPI	SKKanGAS inh	CSC inhib	T cruzi repl	aSyn UTR inh
C=CCOc1ccccc1CN1CCCCCC1	25	0	-12	-8	5
O=[N+]([O-])c1ccc(C2CCCC/C2=N\OCc2cccc(F)c2)c([N+](=O)[O-])c1 (configuration not stated)	-3	5	20	62*	25
CCOc1ccc(C(=O)Oc2ccc(NC(C)=O)cc2)cc1	7	21	-8	-14	80*
COC(=O)c1ccc2[nH]ccc2c1	6	3	4	-11	-13
CCC(=O)Nc1cccc(-c2cc3ccccc3oc2=O)c1	14	-4	nt	-6	-58
CC(C)(C)OC(=O)N1CCC(c2cc(=O)n3[nH]cc(C(=O)NC4CCCC4)c3n2)CC1	15	1	-18	1	10
CC(=O)c1ccc(S(=O)(=O)NC2CC(=O)N(c3cccc(F)c3)C2)cc1 (configuration not stated)	1	1	-6	-8	12
COc1ccc(-n2c(O)c(/C=N/Nc3nc(C)cc(C)n3)c3ccccc3c2=O)cc1OC	49	31	4	5	120*
S=C(NCCSCc1ccc(Cl)c(Cl)c1)Nc1ccccc1	5	52*	-14	2	11
Cc1cccc(OCc2nnc(SCC(=O)N3c4ccccc4CCc4ccccc43)o2)c1	10	5	22	30	14
Cc1ccc(C)c(NC(=S)N/N=C2/CCCCc3ccccc32)c1	24	55*	39	39	13
O=C(Nc1ccccc1N1CCCCC1)c1ccc(Cl)c([N+](=O)[O-])c1	33	-12	80*	-4	51
CC(=O)c1cccc(NC(=O)CN2CCc3cc4c(cc3C2)OCCCO4)c1	9	0	-4	5	-13
CC(NS(=O)(=O)c1ccc(Br)s1)c1ccccc1 (configuration not stated)	18	2	-4	-15	15
c1ccc(CN2CCCC3(CCCN(Cc4nc(COc5ccccc5)no4)C3)C2)cc1 (configuration not stated)	11	-1	9	61*	-7
COCCN(C(=O)COC(=O)CCCOc1ccccc1)c1c(N)n(Cc2ccccc2)c(=O)[nH]c1=O	11	14	-10	-4	-4
OCCN1CCN(c2nc(-c3ccccc3O)nc3ccccc23)CC1	8	-4	20	22	3
Cc1ccc(S(=O)(=O)N2[C@@H](c3ccc(C(C)(C)C)cc3)C(C(=O)O)=CC[C@H]2c2cccc(Cl)c2)cc1	-5	nt	138*	nt	nt
CCc1ccc(OCC(=O)O/N=C(\N)c2ccccn2)cc1	nt	0	nt	1	-91
COc1ccc(Cl)cc1NC(=S)NC(=O)c1ccco1	-18	nt	nt	nt	nt
O=c1cc(/N=C/c2coc3c(ccc4ccccc43)c2=O)[nH]c(=S)[nH]1	1	87*	3	-14	-5
Cc1cc(C)c(S(=O)(=O)c2cccc(Br)c2C)c(Cl)n1	nt	9	8	13	9
O=C(NC(=S)N1CCN(c2nc(-c3ccccc3)cs2)CC1)c1cncc(Br)c1	17	77*	22	5	-30
O=C1CCc2ccccc2N1	-15	-5	-15	-4	-2
CN(C)c1ncc(CN2CCC(CO)(CCCc3ccccc3)CC2)s1	10	-15	-1	56*	-4
SMILES	Mdm2 MdmX PPI	SKKanGAS inh	CSC inhib	T cruzi repl	aSyn UTR inh
CN(C)CCCN(C(=O)c1ccc(S(=O)(=O)N(C)C)cc1)c1nc2ccc(F)cc2s1	32	-2	-11	67*	-57
COc1ccc(OC)c2c1C(=O)c1ccccc1C2=O	21	2	-25	3	2
COC(=O)C1=CN(Cc2ccc(OC)c(OC)c2)C=C(C(=O)OC)C1c1cccc(O)c1	5	0	-13	58*	36
Cc1ccc(C(=O)NNC(=S)NC(=O)c2ccc(Cl)cc2)cc1	42	100*	26	-6	-4
Cn1cc(/C=C/c2cc[n+](C)cc2)c2cc(Cl)ccc21	nt	-2	-9	50	64*
O=C(CSc1ncc(-c2ccccc2)n1C1CCCC1)N1CCc2ccccc21	29	2	6	64*	-19
O=C(Nc1ccccc1)c1nnsc1S(=O)c1ccc(Cl)cc1 (configuration not stated)	50	73*	106*	15	-103
CCc1ccccc1NNC(=O)c1cc(C)on1	19	-6	39	-4	12
CN1CCC(NC(=O)Nc2ccc(Br)cc2)CC1	-22	-7	-23	61*	4
